Bioassay records from PubChem.
CRFBP-R2 block – antagonists of CRF-BP/CRF-R2 complex, primary screen, cell-based, HEK293, calcium dye fluorescence, uHTS; CRF-induced calcium fluorescence; inhibition, % at 11.8 µM; 350,000 compounds, 0.59% hits; AID 588475, 2011;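 active = inhibition of the ligand-induced calcium signal above about 50% at the single tested concentration, limit read from the data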
proKLK7 act – proKLK7 zymogen activators, primary screen, biochemical, fluorescence intensity; activation, % at 7 µM; AID 652039, 2013; 370,000 compounds, 0.9% hits; purified proKLK7, EDANS-DABCYL substrate fluorescence; 100% is mature enzyme control, 0% vehicle; Kallikrein-7 (Homo sapiens), P49862;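 active = activation above the mean of all tested compounds plus 3 SD, computed per campaign excluding outliers beyond control limits, cut at about 13% in these data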
Target sequence (P49862 whole entry, looked up): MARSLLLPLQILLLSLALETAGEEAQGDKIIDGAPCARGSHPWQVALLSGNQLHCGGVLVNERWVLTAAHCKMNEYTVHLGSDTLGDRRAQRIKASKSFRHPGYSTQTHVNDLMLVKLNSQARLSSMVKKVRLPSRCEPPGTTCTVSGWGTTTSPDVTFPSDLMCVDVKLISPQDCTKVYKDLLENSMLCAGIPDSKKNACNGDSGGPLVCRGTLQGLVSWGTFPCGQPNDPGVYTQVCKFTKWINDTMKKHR
CRFBP-R2 agonist – agonists of CRF-BP/CRF-R2 complex, primary screen, cell-based, HEK293, calcium dye fluorescence, uHTS; AID 588473, 2011; CRF-binding protein / CRF receptor 2 complex (human); activation, % at 13.2 µM; 350,000 compounds, 0.46% hits; calcium dye fluorescence (FLIPR); percent of saturating CRF peptide response;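 active = activation of at least 50%, plus an integration ratio under a set limit after plate pattern correction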;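 also: plate controls were neutral control wells without compound for no effect and CRF at EC100 for full effect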
DDE Tn6 FP inh – inhibitors of Tn6 peptide binding to fibrin DD(E), primary screen, biochemical, fluorescence polarization, human fibrin, Tn6 probe; Fibrinogen beta chain (Homo sapiens), P02675; Fibrin DD(E) TRITC-Tn6 fluorescence polarization displacement; inhibition, % at 8.3 µM; 370,000 compounds, 0.21% hits;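 active = inhibition above a per-campaign cutoff: mean of compounds within control limits plus 3 SD, cut at about 15% in these data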;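 also: 0% = median of all compound wells on the plate and 100% = blocking peptide control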
DDE Tn7 FP inh – inhibitors of Tn7 peptide binding to fibrin DD(E), primary screen, biochemical, fluorescence polarization, human fibrin, Tn7 probe; FP displacement of FITC-Tn7 peptide from fibrin DD(E); 0% = median of compound wells per plate; inhibition, % at 8.3 µM; 370,000 compounds, 0.13% hits; AID 720508, 2013;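 active = inhibition above the mean of compounds falling within the control limits plus 3 SD of them, cut at about 14% in these data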;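 also: 0% = plate median of compound wells and 100% = 10 µM Aha-Tn7 peptide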
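assay system = human clot-derived fibrin DD(E) complex | quantity = Fibrin-DD(E) at 2 µM final | timing = 10 min preincubation, 3 h with tracer, room temperature | signal = fluorescence polarization | measure = percent inhibition | benchmarks = high control wells with 10 µM unlabelled Aha-Tn7 peptide (full inhibition) | replicates = singlicate testing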
NRP1-CendR mod – modulators of CendR peptide binding to NRP-1, primary screen, biochemical, fluorescence polarization, uHTS; FAM-RPARPAR peptide binding to NRP-1; inhibition, % at 25 µM; 360,000 compounds, 0.85% hits; AID 602438, 2012;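 active = inhibition or corrected inhibition above about 18%, plus a signal ratio from 0.5 to 1.5, limit read from the data, passing the limit was not always enough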
* hit, by the source's call; nt = no result shown. Rows were chosen to be rich in hits. Some 2.9% of all compounds tested hit in one or more screens of this group.

SMILES | CRFBP-R2 block | proKLK7 act | CRFBP-R2 agonist | DDE Tn6 FP inh | DDE Tn7 FP inh | NRP1-CendR mod
C=C1CCN(Cc2ccccc2)S(=O)(=O)c2ccccc21 | -2 | 0 | -2 | 4 | -1 | -3
COc1c2c(c(OC)c3ccccc13)[C@@]1(OC2)O[C@H](CCO)C[C@H](O)[C@H]1O | 101* | -13 | 1 | 5 | 7 | -10
Cc1ccc(C)c(N2CCN(S(=O)(=O)c3ccc4c(c3)C(C)(C)C(=O)N4C)CC2)c1 | 127* | 0 | -2 | -7 | 9 | 18
CCCN(CC(=O)Nc1ccccc1C)C(=O)C1CCCN(C(=O)c2ccc(Cl)cc2)C1 (stereo not drawn) | -4 | 0 | -1 | -1 | -1 | 19*
COc1ccc(N2CCN(C(=O)c3csc4ccccc34)CC2)cc1 | 119* | 0 | -3 | -1 | 9 | -7
O=CN1CCN(C(=O)C2CCN(c3ncnc4c3sc3cccc(F)c34)CC2)CC1 | nt | 1 | nt | -2 | 9 | nt
CC(C)(C)c1ccc(-n2nc(C#N)c(Cl)cc2=O)cc1 | 14 | 0 | 51* | -11 | -5 | 6
O=C(O)c1ccc(COc2ccccc2C=C2C(=O)c3ccccc3C2=O)cc1 | 81* | 1 | -1 | -5 | -4 | -35
COC(=O)c1cc(C(c2ccccc2O)C2CCCO2)n2cccc(C(C)(C)C)c12 (stereo not drawn) | nt | -9 | nt | 1 | 10 | nt
COC(=O)c1cc(-c2ccc(Cl)s2)c(=O)n2c1CCC2 | nt | 4 | nt | 1 | 5 | nt
COc1cccc(NC(=S)N(Cc2cccc(Br)c2)CC2CCC(C(=O)O)CC2)c1 (stereo not drawn) | 7 | 0 | -2 | 5 | -5 | 30*
CC(C)(C)c1ccc(C(=O)Nc2cc(Cl)ccc2C(=O)O)cc1 | nt | nt | nt | -2 | -4 | nt
COc1ccc(CN(C(=O)c2cccc(OC)c2)C2CCS(=O)(=O)C2)cc1 (stereo not drawn) | -6 | 1 | -1 | -3 | -6 | 6
CCOC(=O)/C(C#N)=C\c1ccc2c(c1)OCO2 | 110* | 0 | -1 | -5 | -9 | 12
CCC1=C(OC(=O)N(CC)CC)N2C(=O)OC(=NCCOC)[C@]2(Cc2ccccc2)[C@H]2C1=CC[C@H]1C(=O)N(CC(=O)OC)C(=O)[C@H]12 | 0 | 0 | -1 | -3 | 9 | 35*
CC(C)c1nnc2c(N(C)S(=O)(=O)c3ccccc3)nc3ccccc3n12 | 0 | 0 | -1 | 3 | -1 | 3
Clc1nssc1=Nc1ccccc1 | 12 | nt | 0 | nt | nt | -6
CC(=O)N1CCc2cc(S(=O)(=O)N3CCCCC3C)ccc21 (stereo not drawn) | -6 | -1 | 1 | 7 | 1 | 35*
c1ccc(Cn2cc(CSc3ccccc3)nn2)cc1 | 13 | 0 | 0 | -5 | 9 | 28*
CCCCc1nnc2c(N(C)S(=O)(=O)c3ccccc3)nc3ccccc3n12 | 59* | -1 | 0 | 1 | -6 | 4
CC(=O)N1CCc2cc(S(=O)(=O)NC3CCN(C(=O)OCc4ccccc4)CC3)ccc21 | nt | 0 | nt | 0 | -7 | nt
N#CC1=C(N)Oc2cc(N)ccc2C1c1cccnc1 (stereo not drawn) | -5 | 1 | -1 | 5 | -8 | -8
CCN(CC)c1ccc(/C=C2\C(=O)c3ccc(C(=O)O)cc3C2=O)cc1 | -243 | 0 | 248* | -4 | -2 | 132
CCOc1ccc(C(=O)Nc2nnc(SCC(=O)NCC3CCCO3)s2)cc1OCC (stereo not drawn) | -24 | -1 | -5 | 4 | -5 | 21*
N#Cc1ccc(/C=C/C(=O)c2ccco2)cc1 | -11 | 0 | -2 | 5 | 10 | 9
SMILES | CRFBP-R2 block | proKLK7 act | CRFBP-R2 agonist | DDE Tn6 FP inh | DDE Tn7 FP inh | NRP1-CendR mod
COCCN(C(=O)COC(=O)c1ccccc1NCc1ccco1)c1c(N)n(Cc2ccccc2)c(=O)[nH]c1=O | -13 | -35 | 0 | 2 | 3 | -16
N[C@H](C(=O)Nc1ccc(Cl)cc1C(=O)c1ccc[nH]1)c1ccccc1 | nt | nt | nt | -2 | -1 | nt
N#CC(C#N)=C(Nc1ccc(F)cc1)SCc1cccc(Br)c1 | 69* | 0 | 42 | 3 | -8 | -7
CC(C)OC(=O)CC(=O)c1sc2nc3c(cc2c1N)CN(C)CC3 | -72 | nt | 103* | nt | nt | nt
C#CCNC(=O)C[C@@H]1C[C@]2(C(=O)OCC)CCC3=C2N(CCC3)C1=O | nt | 0 | nt | 3 | -3 | nt
CNCC(=O)O | 77* | 1 | -1 | 6 | 2 | -6
COC(=O)c1cc2c(c3c4cc(F)ccc4n(S(=O)(=O)c4ccc(C)cc4)c13)C(=O)N(Cc1ccccc1)C2 | nt | 0 | nt | 0 | 2 | nt
O=C(CSc1nnc(-c2ccc(Cl)cc2)n1Cc1ccco1)Nc1ccc(S(=O)(=O)Nc2nccs2)cc1 | nt | 0 | nt | 6 | -4 | nt
OCc1ccccc1CNCc1ccccc1 | 11 | 0 | -1 | 1 | 5 | -6
Cc1oc2c(CN(C)C)c(O)ccc2c(=O)c1-c1cscn1 | 7 | 20* | 2 | 3 | 8 | -4
O=C(CN1C(=O)c2ccccc2S1(=O)=O)NCCSCc1c(F)cccc1Cl | -3 | 1 | -2 | -6 | 7 | 24*
COc1ccc(C(=O)NCCC2=CCCCC2)cc1[N+](=O)[O-] | -6 | -1 | -3 | -3 | 6 | -9
N#Cc1ccccc1NC(=O)COC(=O)CCc1ccccc1 | 12 | 0 | 2 | -1 | 2 | 17*
Cc1ccc(S(=O)(=O)N(C)C)cc1NC(=O)COC(=O)c1ccc2c(c1)OCCO2 | 6 | 1 | -5 | 1 | 1 | 1
CCC[C@H]1[C@@H](NC(=O)NCC)CC[C@@]23CCCN2C(=O)CCC[C@@H]13 | nt | nt | nt | 3 | -1 | nt
O=C(O)CCNc1nc(-c2ccccc2)c2cc(Br)ccc2n1 | -25 | 1 | 96* | -1 | 10 | -8
